Series [1] is described as follows: Selectivity index, ratio of CC50 for african green monkey Vero cells to IC50 for microfilariae Brugia malayi. The format is functional. In short, it runs like this:
(§1)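 Selectivity index was calculated as CC50 (concentration killing 50% of cells) divided by the motility IC50 (concentration giving 50% motility inhibition). This was done separately for female adult worms and for microfilariae of B. malayi.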

A short description of series [2]: Cytotoxicity against african green monkey Vero cells. It is filed as cell-based. Particulars: chlorocebus sabaeus.
The subject of series [3] is Brugia malayi. As to the kind of experiment: Antifilarial activity against microfilariae Brugia malayi assessed as inhibition of motility after 24 hrs by microscopic analysis. Particulars: for IC50: Brugia malayi, 24 h. It is filed as functional, organism-based. Put shortly: (§2)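 In vitro, female adult worms and microfilariae of Brugia malayi were scored for motility. LC100 is the concentration giving 100% motility inhibition, which is taken as parasite death. IC50 is the concentration giving 50% motility inhibition. Adult worms were also run in a parallel MTT reduction assay, reported as mean % inhibition.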

The test system of series [4] is Brugia malayi. As to the kind of experiment: Antifilarial activity against female adult Brugia malayi assessed as inhibition of motility after 24 hrs by microscopic analysis. As to conditions: for IC50: Brugia malayi, 24 h. The format is functional, organism-based. Put shortly:
as §2

The subject of series [5] is Brugia malayi. As to the kind of experiment: Antifilarial activity against female adult Brugia malayi assessed as inhibition of MTT reduction at LC100 concentration after 24 hrs. It is filed as functional.
Series [6] concerns Brugia malayi. As to the kind of experiment: Antifilarial activity adult against Brugia malayi infected in jirds assessed as sterile female worms recovered from host at 25 mg/kg, sc qd for 5 days measured after 56 days relative to control. It is filed as functional. Particulars: route subcutaneous. Put shortly: (§3)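 Jirds (Meriones unguiculatus) infected with B. malayi were dosed s.c. once daily for 5 days, at 100 mg/kg or, for the reference drug, 25 mg/kg; vehicle-treated animals served as controls (4–6 animals per group). Microfilariae in the peritoneal cavity were assessed on days 7/8 after treatment began. Recovered adult worms were counted as % inhibition over untreated control, with % sterile females scored. Data are mean ± SD, compared by Student's t test.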

Series [7] has as its system Brugia malayi. As to the kind of experiment: Antifilarial activity against adult Brugia malayi infected in jirds assessed as reduction in worms recovered from host at 25 mg/kg, sc qd for 5 days measured after 56 days relative to control. It is filed as functional, organism-based. The arrangement: dose 25 mg/kg. In short, it runs like this:
as §3

Series [8] deals with Brugia malayi. Description: Antifilarial activity against adult Brugia malayi infected in jirds assessed as decrease in microfilarial activity isolated from host peritoneal cavity at 25 mg/kg, sc qd for 5 days measured after 7 to 8 days. Set-up: dose 25 mg/kg. The format is functional, organism-based. Put shortly:
as §3

Series [9] is described as follows: Selectivity index, ratio of CC50 for african green monkey Vero cells to IC50 for female adult Brugia malayi. The format is functional. In short, it runs like this:
as §1

Series [10] concerns Brugia malayi. As to the kind of experiment: Antifilarial activity against adult Brugia malayi infected in jirds assessed as sterile female worms recovered from host at 100 mg/kg, sc qd for 5 days measured after 56 days relative to control. The format is functional. As to conditions: route subcutaneous. Put shortly:
as §3

For series [11], the system named is Brugia malayi. Description: Antifilarial activity against adult Brugia malayi infected in jirds assessed as reduction in worms recovered from host at 100 mg/kg, sc qd for 5 days measured after 56 days relative to control. The format is functional. Put shortly: as §3
For series [12], the system named is Brugia malayi. As to the kind of experiment: Antifilarial activity against adult Brugia malayi infected in jirds assessed as decrease in microfilarial activity isolated from host peritoneal cavity at 100 mg/kg, sc qd for 5 days measured after 7 to 8 days. Set-up: dose 100 mg/kg. It is filed as functional, organism-based. In short, it runs like this:
as §3

Series [13] concerns Brugia malayi. Description: Ratio of diethylcarbamazine citrate IC50 to compound IC50 for female adult Brugia malayi. The format is functional.
Series [14] deals with Brugia malayi. Description: Ratio of diethylcarbamazine citrate LC100 to compound LC100 for female adult Brugia malayi. It is filed as functional.
The subject of series [15] is Meriones unguiculatus. Description: Toxicity against jird infected with adult Brugia malayi assessed as behavioural change at 100 mg/kg, sc qd for 5 days measured up to 56 days. It is filed as organism-based. The arrangement: dose 100 mg/kg, route subcutaneous. As to conditions: gerbil, in vivo.
Series [16] relates to Brugia malayi. Description: Ratio of diethylcarbamazine citrate IC50 to compound IC50 for microfilariae Brugia malayi. The format is functional.

The structures appear in SMILES notation. Converted amounts (≈) assume the structure as drawn. The source made the active and inactive calls. The rule behind the calls is not given here. Where only a bound is given, the exact number is not on record here.

We go through 8 compounds from ChEMBL document CHEMBL2375261, “Glycyrrhetinic acid and its analogs: a new class of antifilarial agents” (Bioorg Med Chem Lett, 2013).

Consider `CCOC(=O)[C@@]1(C)CC[C@]2(C)CC[C@]3(C)C(=CC(=O)[C@@H]4[C@@]5(C)CC[C@H](OC(C)=O)C(C)(C)[C@@H]5CC[C@]43C)[C@@H]2C1`, for which, in series [1], the “Ratio CC50/IC50” value is given as 1.16. Besides, in [2], it took 10.3 µg/mL (≈ 19 µM) to reach half-maximal cytotoxicity (CC50). Also, in series [3], the LC100 was determined as 50 µM and the IC50 came out at 8.84 µM. Besides, the LC100 in series [4] was over 100 µM. Further, the “inhibition (INH)” value in series [5] is 28.78%.
In the case of `CCN(CC)C(=O)N1CCN(C)CC1.O=C(O)CC(O)(CC(=O)O)C(=O)O` [DIETHYLCARBAMAZINE CITRATE], in series [6], the Activity was found to be 11%. Moreover, the result in [7] and in series [8] was inactive. Further, the “Ratio CC50/IC50” value stood at 25.7 in series [1] and 31.5 in series [9]. For the same compound, the half-maximal cytotoxic concentration (CC50) in [2] was 9100 µg/mL. For the same compound, the LC100 in series [3] turned out to be 500 µM; in [4], 800 µM. Besides, the IC50 in series [3] is 354 µM; in series [4], 289 µM. Further, the “inhibition (INH)” value in [5] is given as 64%.
Take `CC1(C)[C@@H](O)CC[C@]2(C)[C@H]3C(=O)C=C4[C@@H]5C[C@@](C)(C(=O)O)CC[C@]5(C)CC[C@@]4(C)[C@]3(C)CC[C@@H]12` [ENOXOLONE]: the figures for the LC100 in series [3] and in [4] were 12.5 µM and over 100 µM, respectively. Besides, the IC50 in series [3] was determined as 1.2 µM. Further, the “inhibition (INH)” value in series [5] is 21.71%.
With `CC(=O)O[C@H]1CC[C@]2(C)[C@H]3C(=O)C=C4[C@@H]5C[C@@](C)(C(=O)O)CC[C@]5(C)CC[C@@]4(C)[C@]3(C)CC[C@H]2C1(C)C` [ACETOXOLONE], the LC100 in series [3] and in series [4] was over 100 µM throughout. In addition, the “inhibition (INH)” value in series [5] was 9.45%.
`CCCCCCCCNC(=O)[C@@]1(C)CC[C@]2(C)CC[C@]3(C)C(=CC(=O)[C@@H]4[C@@]5(C)CC[C@H](OC(C)=O)C(C)(C)[C@@H]5CC[C@]43C)[C@@H]2C1`: the Activity in [10] amounted to 5%. Besides, the result in [11] and in series [12] was inactive. Moreover, in series [13], the “Ratio IC50” value was found to be 16. Besides, the Ratio in [14] amounted to 8. The “Ratio CC50/IC50” value in [1] came to 2.53; in series [9] it was 6.01. The same compound displayed a half-maximal cytotoxic concentration (CC50) in [2] of 106 µg/mL (≈ 170 µM). Besides, the LC100 in series [3] and in series [4] was 100 µM in each case. In addition, the IC50 in series [3] was 42 µM; in series [4], 17.7 µM. For the same compound, in [5], the “inhibition (INH)” value amounted to 52.15%.
For `CCCCCCCCCCCC(=O)O[C@H]1CC[C@]2(C)[C@H]3C(=O)C=C4[C@@H]5C[C@@](C)(C(=O)O)CC[C@]5(C)CC[C@@]4(C)[C@]3(C)CC[C@H]2C1(C)C`, the LC100 in series [3] and in [4] was over 100 µM throughout. Further, in series [5], the “inhibition (INH)” value came to 10.69%.
`CC(=O)O[C@H]1CC[C@]2(C)[C@H]3C(=O)C=C4[C@@H]5C[C@@](C)(C(=O)NCc6ccccc6)CC[C@]5(C)CC[C@@]4(C)[C@]3(C)CC[C@H]2C1(C)C`: the Activity entry is recorded as “Non-toxic” in [15], 11% in series [10] and 54.21% in series [11] (route subcutaneous). For the same compound, the outcome in [12] was inactive. In addition, in series [16], the “Ratio IC50” value was 160. Besides, the Ratio in series [14] stood at 32. The “Ratio CC50/IC50” value in series [1] is reported as 264.06; in series [9], 66.02. This compound had a cytotoxic concentration (CC50) in series [2] of 584 µg/mL (≈ 970 µM). In addition, the LC100 in [3] came to 50 µM; in series [4], 25 µM. For the same compound, the figures for the IC50 in series [3] and in series [4] were 2.21 µM and 8.84 µM, respectively. The “inhibition (INH)” value in series [5] worked out at 48.79%.
In the case of `COC(=O)[C@@]1(C)CC[C@]2(C)CC[C@]3(C)C(=CC(=O)[C@@H]4[C@@]5(C)CC[C@H](OC(C)=O)C(C)(C)[C@@H]5CC[C@]43C)[C@@H]2C1`, in [1], the “Ratio CC50/IC50” value is listed as 3.58. Further, in series [2], the CC50 was determined as 7.92 µg/mL (≈ 15 µM). Also, in [3], the LC100 is 25 µM and the IC50 was found to be 2.21 µM. For the same compound, the LC100 in [4] is over 100 µM. In series [5], the “inhibition (INH)” value was 7.47%.
